Assay [1] relates to CCRF-CEM. Put plainly: Antioxidant activity in human CCRF-CEM cells assessed as suppression of diethyl maleate-induced ROS generation at 2.5 uM preincubated for 18 hrs prior to diethyl maleate-challenge measured after 1 hr by FACS flow cytometric analysis in presence of DCFH-DA. The assay is classed as functional, cell-based. In a few lines:
(§1)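 Lymphocytes (Coriell, RPMI with 15% FBS) or CCRF-CEM cells (RPMI with 10% FBS), 2.5 × 10⁵ cells/mL, exposed to compounds for 18 h at 37 °C, then 5 mM diethyl maleate for 1 h. Cells washed in PBS, loaded with 10 µM DCFH-DA in PBS/10 mM glucose for 25 min at 37 °C in the dark. DCF read by flow cytometry (488 nm excitation, 530 nm emission). Mean ± S.E.M., three experiments in duplicate.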

Assay [2] concerns CCRF-CEM. Put plainly: Antioxidant activity in human CCRF-CEM cells assessed as suppression of diethyl maleate-induced ROS generation preincubated for 18 hrs prior to diethyl maleate-challenge measured after 1 hr by FACS flow cytometric analysis in presence of DCFH-DA. The assay is classed as functional, cell-based. In a few lines: as §1
Assay [3] in a line: Effect on total ATP level in CoQ10-deficient human GM17932 cells at 5 uM after 48 hrs by bioluminescence assay relative to control. It counts as functional. The procedure, abridged: (§2)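 Lymphocytes were adapted to glucose-free RPMI with 25 mM galactose for at least one week. Cells at 2 × 10⁵ cells/mL were given compound at final 5, 10 or 25 µM for 48 h at 37 °C, 5% CO₂. Total intracellular ATP was measured by luciferase bioluminescence kit and expressed as % of untreated control.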

For assay [4], the system named is CCRF-CEM. Put plainly: Antioxidant activity in human CCRF-CEM cells assessed as suppression of diethyl maleate-induced ROS generation at 0.25 uM preincubated for 18 hrs prior to diethyl maleate-challenge measured after 1 hr by FACS flow cytometric analysis in presence of DCFH-DA. The assay is classed as functional, cell-based. The procedure, abridged:
as §1

Assay [5] is filed under the species Homo sapiens. Kind of assay: Antioxidant activity in Leber's optic atrophy disease patient GM10744 cells assessed as suppression of diethyl maleate-induced ROS generation at 0.025 to 2.5 uM preincubated for 18 hrs prior to diethyl maleate-challenge measured after 1 hr by FACS flow cytometric analysis in presence of DCFH-DA. The assay is classed as functional. In a few lines:
as §1

Assay [6] in a line: Effect on total ATP level in Leber's optic atrophy disease patient GM10744 cells at 5 uM after 48 hrs by bioluminescence assay relative to control. The assay is classed as functional, Homo sapiens. In a few lines: as §2
For assay [7], the species on record is Bos taurus. Kind of assay: Inhibition of NADH oxidase activity of bovine heart mitochondrial […] at 5 uM after 5 mins by spectrophotometric analysis relative to control; values are per cent of control.
A short description of assay [8]: Inhibition of NADH-ubiquinone oxidoreductase in bovine heart mitochondria after 5 mins by spectrophotometric analysis. Also noted: species or system Bos taurus. The procedure, abridged:
(§3)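 Bovine heart submitochondrial particles, 12 µg, incubated 5 min at 39 °C with compound in 50 mM phosphate pH 7.4, 0.25 M sucrose, 1 mM MgCl₂, 2 mM KCN, plus antimycin A. Reaction started with 50 µM NADH and 50 µM coenzyme Q₁; NADH loss read at 340 nm. K_I derived. Mean of three experiments in triplicate.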

The nature of assay [9]: Effect on total ATP level in CoQ10-deficient human GM17932 cells at 25 uM after 48 hrs by bioluminescence assay relative to control. It counts as functional. The procedure, abridged: as §2
The species entered for assay [10] is Bos taurus. Put plainly: Inhibition of NADH oxidase activity of bovine heart mitochondrial […] at 10 uM after 5 mins by spectrophotometric analysis relative to control; values are per cent of control.
Assay [11] is described as follows: Effect on total ATP level in Leber's optic atrophy disease patient GM10744 cells at 25 uM after 48 hrs by bioluminescence assay relative to control. The assay is classed as functional, Homo sapiens. The procedure, abridged: as §2
Assay [12] is filed under the species Bos taurus. Kind of assay: Inhibition of NADH oxidase activity of bovine heart mitochondrial […] at 1 uM after 5 mins by spectrophotometric analysis relative to control; values are per cent of control.
The species entered for assay [13] is Homo sapiens. Put plainly: Antioxidant activity in Alzheimer's disease patient AG06849 cells assessed as suppression of diethyl maleate-induced ROS generation at 0.025 to 2.5 uM preincubated for 18 hrs prior to diethyl maleate-challenge measured after 1 hr by FACS flow cytometric analysis in presence of DCFH-DA. The assay is classed as functional. The procedure, abridged: as §1

Assay [14] relates to GM15850. Put plainly: Effect on total ATP level in Friedreich's ataxia disease patient GM15850 cells at 5 uM after 48 hrs by bioluminescence assay relative to control. The assay is classed as functional, Homo sapiens. In a few lines:
as §2

For assay [15], the species on record is Bos taurus. Kind of assay: Inhibition of NADH-ubiquinone oxidoreductase in bovine heart mitochondria after 5 mins by spectrophotometric analysis relative to control. The procedure, abridged: as §3
Assay [16] is described as follows: Effect on total ATP level in Leber's optic atrophy disease patient GM10744 cells at 10 uM after 48 hrs by bioluminescence assay relative to control. It counts as functional, Homo sapiens. The procedure, abridged:
as §2

Assay [17] deals with GM15850. Put plainly: Effect on total ATP level in Friedreich's ataxia disease patient GM15850 cells at 25 uM after 48 hrs by bioluminescence assay relative to control. It counts as functional, Homo sapiens. In a few lines: as §2
Assay [18] can be described thus: Effect on total ATP level in CoQ10-deficient human GM17932 cells at 10 uM after 48 hrs by bioluminescence assay relative to control. It counts as functional. The procedure, abridged:
as §2

In assay [19] the test system is GM15850. Put plainly: Effect on total ATP level in Friedreich's ataxia disease patient GM15850 cells at 10 uM after 48 hrs by bioluminescence assay relative to control. It counts as functional, Homo sapiens. The procedure, abridged:
as §2

Assay [20] deals with CCRF-CEM. Kind of assay: Cytoprotective activity against diethyl maleate-induced oxidative stress in human CCRF-CEM cells assessed as cell viability at 0.5 uM preincubated for 15 hrs prior to diethyl maleate-challenge measured after 6 hrs by hemocytometer-based assay. It counts as functional. The procedure, abridged:
(§4)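 Cells seeded at 5 × 10⁵ cells/mL, preincubated with 0.5 or 2.5 µM compound at 37 °C, 5% CO₂, then given 5 mM diethyl maleate for 6 h. Viable cells counted by trypan blue exclusion on a hemocytometer. Viability expressed as % of untreated control. Three independent experiments in triplicate, mean ± S.E.M.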

Assay [21] is filed under the species Homo sapiens. Kind of assay: Cytoprotective activity against diethyl maleate-induced oxidative stress in Parkinson's disease patient GM15010 cells assessed as cell viability at 0.5 uM preincubated for 15 hrs prior to diethyl maleate-challenge measured after 6 hrs by hemocytometer-based assay. It counts as functional. In a few lines:
as §4

The species named for assay [22] is Homo sapiens. Kind of assay: Cytoprotective activity against diethyl maleate-induced oxidative stress in Leber's optic atrophy disease patient GM10744 cells assessed as cell viability at 0.5 uM preincubated for 15 hrs prior to diethyl maleate-challenge measured after 6 hrs by hemocytometer-based assay. The assay is classed as functional. In a few lines:
as §4

The species entered for assay [23] is Homo sapiens. Put plainly: Cytoprotective activity against diethyl maleate-induced oxidative stress in Leigh's syndrome patient GM13740 cells assessed as cell viability at 0.5 uM preincubated for 15 hrs prior to diethyl maleate-challenge measured after 6 hrs by hemocytometer-based assay. The assay is classed as functional. The procedure, abridged:
as §4

The species entered for assay [24] is Homo sapiens. Kind of assay: Cytoprotective activity against diethyl maleate-induced oxidative stress in Alzheimer's disease patient AG06849 cells assessed as cell viability at 0.5 uM preincubated for 15 hrs prior to diethyl maleate-challenge measured after 6 hrs by hemocytometer-based assay. The assay is classed as functional. The procedure, abridged: as §4

The test system of assay [25] is GM15850. Kind of assay: Cytoprotective activity against diethyl maleate-induced oxidative stress in Friedreich's ataxia disease patient GM15850 cells assessed as cell viability at 0.5 uM preincubated for 15 hrs prior to diethyl maleate-challenge measured after 6 hrs by hemocytometer-based assay. The assay is classed as functional. The note with it: Homo sapiens. The procedure, abridged: as §4

In assay [26] the test system is CCRF-CEM. Put plainly: Antioxidant activity in human CCRF-CEM cells assessed as suppression of diethyl maleate-induced ROS generation at 0.25 to 2.5 uM preincubated for 18 hrs prior to diethyl maleate-challenge measured after 1 hr by FACS flow cytometric analysis in presence of DCFH-DA. It counts as functional, cell-based. In a few lines: as §1

pIC50, pKi: −log10 of the molar value. The source made the active and inactive calls. The calls are words filed in the database; no cut-off is given here.

On to `Cc1nc(N(C)C)nc(CCCCCCCCCCO)c1O`, for which the outcome in the assay on CCRF-CEM [1], with CCRF-CEM [4], in the assay listed under Homo sapiens [5] and in the assay listed under Homo sapiens [13] was Active. Besides, the Activity result with CCRF-CEM [2] is “Dose-dependent effect”; in assay [3], 98.8%; in assay [6] it was 75.5%; in assay [9], 46.4%; in assay [11], 20.7%; in the assay on GM15850 [14], 77.2%. The Activity in assay [16] turned out to be 45.6%; in the assay on GM15850 [17], 27.7%; in [18] it was 86.1%; in the assay on GM15850 [19], 46.3%. Besides, the residual activity was found to be 22% in the assay filed under Bos taurus [7], 15% in the assay filed under Bos taurus [10] and 50% in the assay listed under Bos taurus [12]. The pIC50 in [8] was 6.00. The compound also gave a pKi in [8] of 6.15. The compound further gave an Imax in the assay filed under Bos taurus [15] of 85%.
Consider `CCCCCCCCCCC1=C(C)C(=O)C(OC)=C(OC)C1=O` [DECYLUBIQUINONE], for which the outcome with CCRF-CEM [1], with CCRF-CEM [4], in the assay listed under Homo sapiens [5], in the assay on CCRF-CEM [20], in the assay filed under Homo sapiens [21] and in the assay filed under Homo sapiens [22] was Active. The result in the assay listed under Homo sapiens [23], in the assay filed under Homo sapiens [24], in the assay listed under Homo sapiens [13] and in the assay on GM15850 [25] was Active. The Activity entry is “Dose-dependent effect” in the assay with CCRF-CEM [2]; 100% in [3]; 75.1% in [6]; 71.1% in [9]; 47% in assay [11]; 92.8% with GM15850 [14]. Moreover, the Activity in assay [16] worked out at 63.4%; with GM15850 [17] it was 62.7%; in assay [18], 86.2%; with GM15850 [19] it was 76.4%. Besides, the values for the residual activity in the assay filed under Bos taurus [7], in the assay filed under Bos taurus [10] and in the assay listed under Bos taurus [12] were 82.4%, 61.5% and 93%, respectively. In [8], the negative-log IC50 (pIC50) was under 3.70. Further, the pKi in assay [8] was under 3.70.
Turning to `CCCCCCCCCCc1nc(N(C)C)nc(C)c1O`, the Activity result with CCRF-CEM [2] is “Dose-dependent effect”; in assay [3], 105.2%; in assay [6], 95.6%; in [9], 72.4%; in assay [11], 40.6%; in the assay with GM15850 [14] it was 83.3%. For the same compound, the Activity in assay [16] worked out at 75%; with GM15850 [17] it was 42.2%; in assay [18], 97.1%; with GM15850 [19], 74.4%. Also, the outcome in the assay with CCRF-CEM [26], in the assay listed under Homo sapiens [5], in the assay with CCRF-CEM [20], in the assay filed under Homo sapiens [21], in the assay listed under Homo sapiens [22] and in the assay filed under Homo sapiens [23] was Active. The outcome in the assay filed under Homo sapiens [24], in the assay filed under Homo sapiens [13] and in the assay with GM15850 [25] was Active. In addition, the residual activity in the assay listed under Bos taurus [7] was found to be 17.7%; in the assay filed under Bos taurus [10], 3.9%; in the assay listed under Bos taurus [12], 35.4%. Besides, the pIC50 in assay [8] is 5.70. In addition, the negative logarithm of the Ki (pKi) in assay [8] is 5.85. Also, in the assay listed under Bos taurus [15], the Imax is 88%.
Turning to `CCCCCCCCCCCCCCCCc1nc(N(C)C)nc(C)c1O`, the Activity result is “Dose-dependent effect” in the assay on CCRF-CEM [2]; 108.2% in [3]; 102.7% in [6]; 95% in assay [9]; 83.4% in [11]; 95.3% in the assay on GM15850 [14]. The Activity in assay [16] is 95.6%; with GM15850 [17] it was 74.7%; in [18], 103%; with GM15850 [19], 90.3%. Also, the outcome with CCRF-CEM [26], in the assay listed under Homo sapiens [5], in the assay with CCRF-CEM [20], in the assay listed under Homo sapiens [21], in the assay listed under Homo sapiens [22] and in the assay listed under Homo sapiens [23] was Active. The result in the assay listed under Homo sapiens [24], in the assay filed under Homo sapiens [13] and in the assay on GM15850 [25] was Active. The residual activity in the assay filed under Bos taurus [7] is 88.6%; in the assay filed under Bos taurus [10] it was 76.9%; in the assay listed under Bos taurus [12], 96.2%. The negative-log IC50 (pIC50) in assay [8] was 3.70. In addition, the pKi in [8] is 3.85. Further, the Imax in the assay listed under Bos taurus [15] stood at 84%.

These data come from ChEMBL document CHEMBL2396633, “Effects of cytoprotective antioxidants on lymphocytes from representative mitochondrial neurodegenerative diseases” (Bioorg Med Chem, 2013).
